Results published in article PMC12166256 (Clinical Pharmacology and Therapeutics, 2025).

Test: MAD study: safety and tolerability
Type: in vivo, human
In short: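 Healthy males aged 18–55 with BMI 18–30 kg/m² were followed through dosing and a 6–8-day follow-up. Checks: physical examination, clinical laboratory tests, vital signs and 12-lead ECG, with adverse events coded in MedDRA. Events of special interest: ALT ≥2×ULN, QTcF ≥500 ms, Grade ≥2 photosensitivity, symptomatic overdose. Treatment-emergent events were summarised descriptively by organ class, preferred term and dose level for all exposed participants.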

SMILES: CN1C(=O)c2cccc(OC(F)F)c2[C@H]2C[C@@H]1c1nc3ccc(-c4cnc(C5(N)CCC5)nc4)cc3n12 [Balinatunfib]
- Alanine aminotransferase increased TEAE, events (MAD 200 mg BID, N = 8): 0
- Alanine aminotransferase increased TEAE, participants (MAD 200 mg BID, N = 8): 0 n (%)
- Any event TEAE, events (MAD 200 mg BID, N = 8): 7
- Any event TEAE, participants (MAD 200 mg BID, N = 8): 4 (50.0) n (%)
- Constipation TEAE, events (MAD 200 mg BID, N = 8): 0
- Constipation TEAE, participants (MAD 200 mg BID, N = 8): 0 n (%)
- Diarrhea TEAE, events (MAD 200 mg BID, N = 8): 1
- Diarrhea TEAE, participants (MAD 200 mg BID, N = 8): 1 (12.5) n (%)
- Dry skin TEAE, events (MAD 200 mg BID, N = 8): 2
- Dry skin TEAE, participants (MAD 200 mg BID, N = 8): 2 (25.0) n (%)
- Dysgeusia TEAE, events (MAD 200 mg BID, N = 8): 1
- Dysgeusia TEAE, participants (MAD 200 mg BID, N = 8): 1 (12.5) n (%)
- Gastrointestinal disorders TEAE, events (MAD 200 mg BID, N = 8): 1
- Gastrointestinal disorders TEAE, participants (MAD 200 mg BID, N = 8): 1 (12.5) n (%)
- General disorders and administration site conditions TEAE, events (MAD 200 mg BID, N = 8): 1
- General disorders and administration site conditions TEAE, participants (MAD 200 mg BID, N = 8): 1 (12.5) n (%)
- Headache TEAE, events (MAD 200 mg BID, N = 8): 0
- Headache TEAE, participants (MAD 200 mg BID, N = 8): 0 n (%)
- Injury, poisoning, and procedural complications TEAE, events (MAD 200 mg BID, N = 8): 0
- Injury, poisoning, and procedural complications TEAE, participants (MAD 200 mg BID, N = 8): 0 n (%)
- Investigations TEAE, events (MAD 200 mg BID, N = 8): 0
- Investigations TEAE, participants (MAD 200 mg BID, N = 8): 0 n (%)
- Medical device site reaction TEAE, events (MAD 200 mg BID, N = 8): 1
- Medical device site reaction TEAE, participants (MAD 200 mg BID, N = 8): 1 (12.5) n (%)
- Musculoskeletal and connective tissue disorders TEAE, events (MAD 200 mg BID, N = 8): 0
- Musculoskeletal and connective tissue disorders TEAE, participants (MAD 200 mg BID, N = 8): 0 n (%)
- Nasal dryness TEAE, events (MAD 200 mg BID, N = 8): 2
- Nasal dryness TEAE, participants (MAD 200 mg BID, N = 8): 2 (25.0) n (%)
- Neck pain TEAE, events (MAD 200 mg BID, N = 8): 0
- Neck pain TEAE, participants (MAD 200 mg BID, N = 8): 0 n (%)
- Nervous system disorders TEAE, events (MAD 200 mg BID, N = 8): 1
- Nervous system disorders TEAE, participants (MAD 200 mg BID, N = 8): 1 (12.5) n (%)
- Oropharyngeal pain TEAE, events (MAD 200 mg BID, N = 8): 0
- Oropharyngeal pain TEAE, participants (MAD 200 mg BID, N = 8): 0 n (%)
- Reproductive system and breast disorders TEAE, events (MAD 200 mg BID, N = 8): 0
- Reproductive system and breast disorders TEAE, participants (MAD 200 mg BID, N = 8): 0 n (%)
- Respiratory, thoracic, and mediastinal disorders TEAE, events (MAD 200 mg BID, N = 8): 2
- Respiratory, thoracic, and mediastinal disorders TEAE, participants (MAD 200 mg BID, N = 8): 2 (25.0) n (%)
- Skin and subcutaneous tissue disorders TEAE, events (MAD 200 mg BID, N = 8): 2
- Skin and subcutaneous tissue disorders TEAE, participants (MAD 200 mg BID, N = 8): 2 (25.0) n (%)
- Sneezing TEAE, events (MAD 200 mg BID, N = 8): 0
- Sneezing TEAE, participants (MAD 200 mg BID, N = 8): 0 n (%)
- Testicular mass TEAE, events (MAD 200 mg BID, N = 8): 0
- Testicular mass TEAE, participants (MAD 200 mg BID, N = 8): 0 n (%)
- Wound TEAE, events (MAD 200 mg BID, N = 8): 0
- Wound TEAE, participants (MAD 200 mg BID, N = 8): 0 n (%)
- PCSA QTcF increase from baseline ]30-60] msec, participants n/N1 (MAD 300 mg BID): four
- ALT in the participant with ALT > 3 ULN (MAD 300 mg BID, Day 18, 4 days after the last dose): 181 IU/L
- Abdominal pain TEAE, events (MAD 300 mg BID, N = 8): 1
- Abdominal pain TEAE, participants (MAD 300 mg BID, N = 8): 1 (12.5) n (%)
- Alanine aminotransferase increased TEAE, events (MAD 300 mg BID, N = 8): 1
- Alanine aminotransferase increased TEAE, participants (MAD 300 mg BID, N = 8): 1 (12.5) n (%)
- Any event TEAE, events (MAD 300 mg BID, N = 8): 3
- Any event TEAE, participants (MAD 300 mg BID, N = 8): 2 (25.0) n (%)
- Constipation TEAE, events (MAD 300 mg BID, N = 8): 1
- Constipation TEAE, participants (MAD 300 mg BID, N = 8): 1 (12.5) n (%)
- Diarrhea TEAE, events (MAD 300 mg BID, N = 8): 0
- Diarrhea TEAE, participants (MAD 300 mg BID, N = 8): 0 n (%)
- Dry skin TEAE, events (MAD 300 mg BID, N = 8): 0
- Dry skin TEAE, participants (MAD 300 mg BID, N = 8): 0 n (%)
- Dysgeusia TEAE, events (MAD 300 mg BID, N = 8): 0
- Dysgeusia TEAE, participants (MAD 300 mg BID, N = 8): 0 n (%)
- Gastrointestinal disorders TEAE, events (MAD 300 mg BID, N = 8): 2
- Gastrointestinal disorders TEAE, participants (MAD 300 mg BID, N = 8): 1 (12.5) n (%)
- General disorders and administration site conditions TEAE, events (MAD 300 mg BID, N = 8): 0
- General disorders and administration site conditions TEAE, participants (MAD 300 mg BID, N = 8): 0 n (%)
- Headache TEAE, events (MAD 300 mg BID, N = 8): 0
- Headache TEAE, participants (MAD 300 mg BID, N = 8): 0 n (%)
- Injury, poisoning, and procedural complications TEAE, events (MAD 300 mg BID, N = 8): 0
- Injury, poisoning, and procedural complications TEAE, participants (MAD 300 mg BID, N = 8): 0 n (%)
- Investigations TEAE, events (MAD 300 mg BID, N = 8): 1
- Investigations TEAE, participants (MAD 300 mg BID, N = 8): 1 (12.5) n (%)
- Medical device site reaction TEAE, events (MAD 300 mg BID, N = 8): 0
- Medical device site reaction TEAE, participants (MAD 300 mg BID, N = 8): 0 n (%)
- Musculoskeletal and connective tissue disorders TEAE, events (MAD 300 mg BID, N = 8): 0
- Musculoskeletal and connective tissue disorders TEAE, participants (MAD 300 mg BID, N = 8): 0 n (%)
- Nasal dryness TEAE, events (MAD 300 mg BID, N = 8): 0
- Nasal dryness TEAE, participants (MAD 300 mg BID, N = 8): 0 n (%)
- Neck pain TEAE, events (MAD 300 mg BID, N = 8): 0
- Neck pain TEAE, participants (MAD 300 mg BID, N = 8): 0 n (%)
- Nervous system disorders TEAE, events (MAD 300 mg BID, N = 8): 0
- Nervous system disorders TEAE, participants (MAD 300 mg BID, N = 8): 0 n (%)
- Oropharyngeal pain TEAE, events (MAD 300 mg BID, N = 8): 0
- Oropharyngeal pain TEAE, participants (MAD 300 mg BID, N = 8): 0 n (%)
- Reproductive system and breast disorders TEAE, events (MAD 300 mg BID, N = 8): 0
- Reproductive system and breast disorders TEAE, participants (MAD 300 mg BID, N = 8): 0 n (%)
- Respiratory, thoracic, and mediastinal disorders TEAE, events (MAD 300 mg BID, N = 8): 0
- Respiratory, thoracic, and mediastinal disorders TEAE, participants (MAD 300 mg BID, N = 8): 0 n (%)
- Skin and subcutaneous tissue disorders TEAE, events (MAD 300 mg BID, N = 8): 0
- Skin and subcutaneous tissue disorders TEAE, participants (MAD 300 mg BID, N = 8): 0 n (%)
- Sneezing TEAE, events (MAD 300 mg BID, N = 8): 0
- Sneezing TEAE, participants (MAD 300 mg BID, N = 8): 0 n (%)
- Testicular mass TEAE, events (MAD 300 mg BID, N = 8): 0
- Testicular mass TEAE, participants (MAD 300 mg BID, N = 8): 0 n (%)
- Wound TEAE, events (MAD 300 mg BID, N = 8): 0
- Wound TEAE, participants (MAD 300 mg BID, N = 8): 0 n (%)
- participants with AESIs (ALT increase) (MAD, all balinatunfib groups): four
- participants with at least one TEAE (MAD, all balinatunfib groups (12/32)): 37.5%
- tolerability (all repeated oral doses (100–600 mg total daily dose, 14 days)): well tolerated
